Measurements: ChEMBL document CHEMBL4118097, “Selective Inhibitors of Dual Leucine Zipper Kinase (DLK, MAP3K12) with Activity in a Model of Alzheimer's Disease” (J Med Chem, 2017)

Columns and labels:
[1] = target: 5'-AMP-activated protein kinase catalytic subunit alpha-1 (Homo sapiens) (UniProt Q13131); assay: Inhibition of PRKAA1 (unknown origin) at 1 uM by FRET assay relative to control
[2] = target: Substance-P receptor (Homo sapiens) (UniProt P25103); assay: Binding affinity to recombinant human NK1 receptor at 10 uM relative to control
Sequence of Substance-P receptor (Homo sapiens) (P25103 whole entry): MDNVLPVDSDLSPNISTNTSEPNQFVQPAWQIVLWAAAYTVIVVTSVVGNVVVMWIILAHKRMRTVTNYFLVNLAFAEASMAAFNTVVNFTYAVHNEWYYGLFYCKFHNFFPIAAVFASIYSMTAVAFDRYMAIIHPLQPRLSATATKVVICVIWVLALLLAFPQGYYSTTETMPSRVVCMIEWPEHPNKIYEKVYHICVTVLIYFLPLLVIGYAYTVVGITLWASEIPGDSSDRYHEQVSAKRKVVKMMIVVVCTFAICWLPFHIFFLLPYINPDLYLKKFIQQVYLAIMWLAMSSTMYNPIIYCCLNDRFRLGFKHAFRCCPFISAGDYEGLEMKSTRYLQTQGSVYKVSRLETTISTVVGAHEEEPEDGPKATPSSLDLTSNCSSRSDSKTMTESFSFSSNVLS
Summary of the method: (§1)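 Broad radioligand-binding and enzyme screening panel covering 42 targets (biogenic amine and neuropeptide receptors, ion channels, neurotransmitter transporters, acetylcholinesterase). Single test concentration of 10 μM. Results expressed as binding relative to control, with a hit defined as >50% of control.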

[3] = target: Adenosine receptor A1 (Homo sapiens) (UniProt P30542); assay: Binding affinity to recombinant human A1 adenosine receptor at 10 uM relative to control; summary of the method: as §1
Sequence of Adenosine receptor A1 (Homo sapiens) (P30542 whole entry, the tested form may be a part): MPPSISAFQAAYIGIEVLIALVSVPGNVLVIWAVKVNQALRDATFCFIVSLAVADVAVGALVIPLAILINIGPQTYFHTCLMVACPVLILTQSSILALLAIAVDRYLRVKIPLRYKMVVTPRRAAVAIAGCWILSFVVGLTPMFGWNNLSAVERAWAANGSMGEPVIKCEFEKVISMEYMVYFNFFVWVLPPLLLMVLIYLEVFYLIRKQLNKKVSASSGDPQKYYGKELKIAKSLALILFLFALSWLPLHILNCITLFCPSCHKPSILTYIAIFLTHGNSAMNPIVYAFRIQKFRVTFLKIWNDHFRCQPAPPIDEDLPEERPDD

[4] = target: Mitogen-activated protein kinase kinase kinase 13 (Homo sapiens, UniProt O43283); assay: Binding affinity to full length wild type human LZK (M1 to W966 residues) expressed in mammalian cells by KINOMEscan assay; format: cell-based
[5] = test system: RAF proto-oncogene serine/threonine-protein kinase (Homo sapiens), P04049 [Y340D,Y341D]; assay: Inhibition of recombinant N-terminal GST-tagged human RAF1 catalytic domain (306 to 648 residues) Y340D/Y341D double mutant expressed in baculovirus expression system at 1 uM by FRET assay relative to control
Sequence of RAF proto-oncogene serine/threonine-protein kinase (Homo sapiens), P04049 [Y340D,Y341D] (P04049 whole entry Y340D/Y341D, the tested form may be a part): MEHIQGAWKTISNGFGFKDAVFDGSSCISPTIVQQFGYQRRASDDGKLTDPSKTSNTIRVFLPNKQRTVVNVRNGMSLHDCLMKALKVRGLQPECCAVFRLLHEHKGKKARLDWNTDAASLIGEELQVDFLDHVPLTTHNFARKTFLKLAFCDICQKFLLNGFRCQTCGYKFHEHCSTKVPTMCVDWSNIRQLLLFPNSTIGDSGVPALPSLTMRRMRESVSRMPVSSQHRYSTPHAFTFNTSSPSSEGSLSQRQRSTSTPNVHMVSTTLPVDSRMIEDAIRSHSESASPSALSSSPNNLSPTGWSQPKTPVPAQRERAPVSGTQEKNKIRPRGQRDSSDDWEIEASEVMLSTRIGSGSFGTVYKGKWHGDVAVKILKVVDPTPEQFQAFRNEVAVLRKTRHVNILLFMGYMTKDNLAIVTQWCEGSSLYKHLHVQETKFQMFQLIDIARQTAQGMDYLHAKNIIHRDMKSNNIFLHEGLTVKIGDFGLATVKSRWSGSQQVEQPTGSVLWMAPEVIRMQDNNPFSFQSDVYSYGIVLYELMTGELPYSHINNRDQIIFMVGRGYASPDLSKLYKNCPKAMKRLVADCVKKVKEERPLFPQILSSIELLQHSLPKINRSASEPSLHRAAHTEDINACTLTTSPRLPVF
Summary of the method: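 Part of a 220-kinase panel run at a single concentration of 1 μM. Z′-LYTE format: phosphorylation of a labelled peptide read by FRET. Values reported as percent inhibition.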

[6] = target: Myotonin-protein kinase (Homo sapiens) (UniProt Q09013); assay: Inhibition of full length recombinant human DMPK expressed in baculovirus expression system at 1 uM by FRET assay relative to control
[7] = target: Dual specificity mitogen-activated protein kinase kinase 3 (Homo sapiens) (UniProt P46734); assay: Inhibition of recombinant full length GST-tagged human MEK3 expressed in baculovirus expression system at 1 uM by FRET assay relative to control
Sequence of Dual specificity mitogen-activated protein kinase kinase 3 (Homo sapiens) (P46734 whole entry): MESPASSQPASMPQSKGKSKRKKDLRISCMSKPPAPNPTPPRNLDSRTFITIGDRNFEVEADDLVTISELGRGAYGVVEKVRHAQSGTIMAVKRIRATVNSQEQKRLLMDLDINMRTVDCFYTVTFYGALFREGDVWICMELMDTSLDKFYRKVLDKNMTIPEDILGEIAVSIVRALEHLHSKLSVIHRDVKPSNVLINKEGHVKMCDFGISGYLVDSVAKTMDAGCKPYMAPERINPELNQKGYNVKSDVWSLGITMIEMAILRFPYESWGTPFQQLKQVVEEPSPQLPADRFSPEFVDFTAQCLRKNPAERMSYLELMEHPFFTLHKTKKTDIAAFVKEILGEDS
Summary of the method: (§2)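 Single-concentration screen at 1 μM in Life Technologies SelectScreen, across a 220-kinase panel. Z′-LYTE format measures phosphorylation of a labeled peptide by FRET. Results are reported as percent inhibition.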

[8] = target: Dual specificity protein kinase CLK3 (Homo sapiens) (UniProt P49761); assay: Inhibition of full length recombinant GST-tagged human CLK3 expressed in baculovirus expression system at 1 uM by FRET assay relative to control
Sequence of Dual specificity protein kinase CLK3 (Homo sapiens) (P49761 whole entry, looked up): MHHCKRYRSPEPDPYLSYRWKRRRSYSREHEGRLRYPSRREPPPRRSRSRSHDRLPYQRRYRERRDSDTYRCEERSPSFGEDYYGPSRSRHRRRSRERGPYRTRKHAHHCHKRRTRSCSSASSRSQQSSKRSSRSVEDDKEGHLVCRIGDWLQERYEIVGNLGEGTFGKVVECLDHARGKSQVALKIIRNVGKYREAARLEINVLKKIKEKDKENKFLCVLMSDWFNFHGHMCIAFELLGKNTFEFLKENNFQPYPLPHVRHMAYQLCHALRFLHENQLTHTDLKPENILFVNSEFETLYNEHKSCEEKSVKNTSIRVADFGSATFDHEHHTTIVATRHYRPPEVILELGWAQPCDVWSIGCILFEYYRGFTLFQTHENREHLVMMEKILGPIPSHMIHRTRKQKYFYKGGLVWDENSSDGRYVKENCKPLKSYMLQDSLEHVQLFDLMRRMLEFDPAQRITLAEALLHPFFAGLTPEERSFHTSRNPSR

[9] = target: 3-phosphoinositide-dependent protein kinase 1 (Homo sapiens) (UniProt O15530); assay: Inhibition of recombinant full length His-tagged human PDK1 expressed in baculovirus expression system at 1 uM by FRET assay relative to control
[10] = target: Mast/stem cell growth factor receptor Kit (Homo sapiens) (UniProt P10721); assay: Inhibition of recombinant GST/His-tagged human KIT cytoplasmic domain (544 to 976 residues) at 1 uM by FRET assay relative to control
Sequence of Mast/stem cell growth factor receptor Kit (Homo sapiens) (P10721 whole entry, the tested form may be a part): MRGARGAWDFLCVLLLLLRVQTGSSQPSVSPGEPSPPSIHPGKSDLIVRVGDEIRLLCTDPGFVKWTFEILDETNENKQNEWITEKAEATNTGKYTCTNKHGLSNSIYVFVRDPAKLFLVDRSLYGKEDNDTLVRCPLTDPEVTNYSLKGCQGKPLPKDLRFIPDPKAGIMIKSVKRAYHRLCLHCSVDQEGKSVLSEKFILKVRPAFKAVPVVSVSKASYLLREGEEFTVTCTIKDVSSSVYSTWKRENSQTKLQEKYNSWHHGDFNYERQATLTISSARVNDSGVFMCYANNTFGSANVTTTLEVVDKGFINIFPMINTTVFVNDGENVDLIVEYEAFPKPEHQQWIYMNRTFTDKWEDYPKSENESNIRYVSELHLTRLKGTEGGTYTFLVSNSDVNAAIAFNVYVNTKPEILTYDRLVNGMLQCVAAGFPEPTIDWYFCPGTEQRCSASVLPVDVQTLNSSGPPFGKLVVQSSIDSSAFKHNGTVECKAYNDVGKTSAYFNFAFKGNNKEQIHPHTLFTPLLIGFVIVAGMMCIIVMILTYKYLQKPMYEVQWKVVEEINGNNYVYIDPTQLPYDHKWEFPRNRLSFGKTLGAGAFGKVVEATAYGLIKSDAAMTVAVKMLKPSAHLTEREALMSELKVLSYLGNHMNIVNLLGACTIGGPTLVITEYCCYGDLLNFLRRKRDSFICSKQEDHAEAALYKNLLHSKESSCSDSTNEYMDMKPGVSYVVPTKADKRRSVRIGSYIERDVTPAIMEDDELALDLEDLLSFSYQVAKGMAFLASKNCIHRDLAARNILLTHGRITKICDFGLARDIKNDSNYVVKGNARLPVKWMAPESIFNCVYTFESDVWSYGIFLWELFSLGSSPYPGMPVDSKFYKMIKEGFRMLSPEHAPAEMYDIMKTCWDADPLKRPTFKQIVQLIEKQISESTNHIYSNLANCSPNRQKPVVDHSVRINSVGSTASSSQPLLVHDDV
Summary of the method: (§3)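 Single-point screen at 1 μM compound in a 220-kinase panel run by Life Technologies (SelectScreen). Z′-LYTE format: phosphorylation of a labeled peptide substrate read by FRET. Values are reported as percent inhibition.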

[11] = target: Tyrosine-protein kinase JAK1 (Homo sapiens) (UniProt P23458); assay: Inhibition of recombinant GST-tagged human JAK1 catalytic domain (866 to 1154 residues) expressed in baculovirus expression system at 1 uM by FRET relative to control; summary of the method: as §3
[12] = target: Testis-specific serine/threonine-protein kinase 1 (Homo sapiens) (UniProt Q9BXA7); assay: Inhibition of recombinant full length His-tagged human TSSK1 expressed in baculovirus expression system at 1 uM by FRET assay relative to control
[13] = target: High affinity nerve growth factor receptor (Homo sapiens, UniProt P04629); assay: Inhibition of recombinant His-tagged human TrkA cytoplasmic domain (441 to 796 residues) expressed in baculovirus expression system at 1 uM by FRET assay relative to control; summary of the method: as §2
[14] = target: Tyrosine-protein kinase Lyn (Homo sapiens) (UniProt P07948); assay: Inhibition of recombinant full length His-tagged human LYN expressed in baculovirus expression system at 1 uM by FRET assay relative to control
Homo sapiens = organism: Homo sapiens; assay: Binding affinity to L-type calcium channel verapamil/phenylalkylamine binding site (unknown origin) receptor at 10 uM relative to control; summary of the method: as §1
[15] = target: D(2) dopamine receptor (Homo sapiens) (UniProt P14416); assay: Binding affinity to recombinant human D2 short dopamine receptor at 10 uM relative to control; summary of the method: as §1
TAK1/TAB1 (Homo sapiens) = TAK1/TAB1 (Homo sapiens) (UniProt Q15750+O43318); assay: Inhibition of recombinant full length His-tagged human TAK1-TAB1 (437 to 504 residues) expressed in baculovirus expression system at 1 uM by FRET assay relative to control
[16] = target: Acetylcholinesterase (Homo sapiens) (UniProt P22303); assay: Binding affinity to acetylcholinesterase (unknown origin) at 10 uM relative to control; summary of the method: as §1
[17] = target: Aurora kinase B (Homo sapiens) (UniProt Q96GD4); assay: Inhibition of recombinant full length His-tagged human Aurora B expressed in baculovirus expression system at 1 uM by FRET assay relative to control
Sequence of Aurora kinase B (Homo sapiens) (Q96GD4 whole entry, the tested form may be a part): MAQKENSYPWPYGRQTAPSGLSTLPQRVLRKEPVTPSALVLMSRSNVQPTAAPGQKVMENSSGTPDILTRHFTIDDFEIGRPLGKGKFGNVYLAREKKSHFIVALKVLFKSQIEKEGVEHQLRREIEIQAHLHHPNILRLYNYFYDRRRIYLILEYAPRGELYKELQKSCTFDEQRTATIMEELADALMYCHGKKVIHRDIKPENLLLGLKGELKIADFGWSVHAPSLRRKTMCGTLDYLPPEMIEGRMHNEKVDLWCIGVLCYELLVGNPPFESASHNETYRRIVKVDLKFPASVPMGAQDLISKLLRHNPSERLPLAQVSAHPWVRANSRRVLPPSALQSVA

[18] = target: Rho-associated protein kinase 1 (Homo sapiens) (UniProt Q13464); assay: Inhibition of recombinant N-terminal GST-tagged human ROCK1 catalytic domain (1 to 535 residues) expressed in baculovirus expression system at 1 uM by FRET assay relative to control; summary of the method: as §2
[19] = target: Opioid receptors; mu/kappa/delta (Homo sapiens) (UniProt P41145+P41143+P35372); assay: Binding affinity to opiod receptor (unknown origin) receptor at 10 uM relative to control; format: protein assay; summary of the method: as §1
[20] = target: Phosphorylase b kinase gamma catalytic chain, skeletal muscle/heart isoform (Homo sapiens) (UniProt Q16816); assay: Inhibition of recombinant full length GST-tagged human PHKgamma1 expressed in baculovirus expression system at 1 uM by FRET assay relative to control; summary of the method: as §2
Sequence of Phosphorylase b kinase gamma catalytic chain, skeletal muscle/heart isoform (Homo sapiens) (Q16816 whole entry, looked up, the tested form may be a part, canonical isoform): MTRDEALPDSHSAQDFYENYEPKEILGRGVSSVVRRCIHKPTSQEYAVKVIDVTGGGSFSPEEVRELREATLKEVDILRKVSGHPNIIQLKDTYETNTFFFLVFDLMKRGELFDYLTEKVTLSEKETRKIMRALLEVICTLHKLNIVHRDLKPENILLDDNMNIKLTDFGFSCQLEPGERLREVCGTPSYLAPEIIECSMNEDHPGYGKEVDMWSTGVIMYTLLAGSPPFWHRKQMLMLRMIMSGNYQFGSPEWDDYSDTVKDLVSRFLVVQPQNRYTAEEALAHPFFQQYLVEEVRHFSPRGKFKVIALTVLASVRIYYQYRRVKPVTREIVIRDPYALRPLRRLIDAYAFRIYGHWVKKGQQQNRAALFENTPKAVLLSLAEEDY

[21] = target: Ephrin type-A receptor 3 (Homo sapiens) (UniProt P29320); assay: Inhibition of recombinant His-tagged human EphA3 cytoplasmic domain expressed in baculovirus expression system at 1 uM by FRET assay relative to control; summary of the method: as §3
[22] = target: Tyrosine-protein kinase Lck (Homo sapiens) (UniProt P06239); assay: Inhibition of recombinant full length His-tagged human Lck expressed in baculovirus at 1 uM by FRET assay relative to control
Sequence of Tyrosine-protein kinase Lck (Homo sapiens) (P06239 2-509 limits assumed): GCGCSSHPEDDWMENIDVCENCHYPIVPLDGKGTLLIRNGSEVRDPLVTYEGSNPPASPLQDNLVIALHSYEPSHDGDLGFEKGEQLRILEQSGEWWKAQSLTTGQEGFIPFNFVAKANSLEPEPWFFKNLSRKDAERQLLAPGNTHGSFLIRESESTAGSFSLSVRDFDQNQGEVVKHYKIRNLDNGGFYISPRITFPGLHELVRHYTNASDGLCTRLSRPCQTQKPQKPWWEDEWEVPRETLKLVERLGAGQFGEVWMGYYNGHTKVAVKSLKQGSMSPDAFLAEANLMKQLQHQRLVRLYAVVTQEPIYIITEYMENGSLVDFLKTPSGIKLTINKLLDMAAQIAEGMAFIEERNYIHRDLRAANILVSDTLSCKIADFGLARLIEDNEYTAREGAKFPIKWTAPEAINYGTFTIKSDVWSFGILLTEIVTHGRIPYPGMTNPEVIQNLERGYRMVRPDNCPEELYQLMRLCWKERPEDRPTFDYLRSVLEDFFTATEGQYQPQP

[23] = target: Muscle, skeletal receptor tyrosine-protein kinase (Homo sapiens) (UniProt O15146); assay: Inhibition of recombinant GST-tagged human MUSK cytoplasmic domain expressed in baculovirus expression system at 1 uM by FRET assay relative to control; summary of the method: as §3
[24] = target: CDK8/Cyclin C (Homo sapiens) (UniProt P49336+P24863); assay: Inhibition of recombinant full length His-tagged human CDK8/CyclinC expressed in baculovirus expression system at 1 uM by FRET assay relative to control
[25] = target: Proto-oncogene tyrosine-protein kinase Src (Homo sapiens) (UniProt P12931); assay: Inhibition of recombinant full length C-terminal His-tagged human Src cytoplasmic domain expressed in baculovirus expression system at 1 uM by FRET assay relative to control; summary of the method: as §2
Sequence of Proto-oncogene tyrosine-protein kinase Src (Homo sapiens) (P12931 2-536 limits assumed): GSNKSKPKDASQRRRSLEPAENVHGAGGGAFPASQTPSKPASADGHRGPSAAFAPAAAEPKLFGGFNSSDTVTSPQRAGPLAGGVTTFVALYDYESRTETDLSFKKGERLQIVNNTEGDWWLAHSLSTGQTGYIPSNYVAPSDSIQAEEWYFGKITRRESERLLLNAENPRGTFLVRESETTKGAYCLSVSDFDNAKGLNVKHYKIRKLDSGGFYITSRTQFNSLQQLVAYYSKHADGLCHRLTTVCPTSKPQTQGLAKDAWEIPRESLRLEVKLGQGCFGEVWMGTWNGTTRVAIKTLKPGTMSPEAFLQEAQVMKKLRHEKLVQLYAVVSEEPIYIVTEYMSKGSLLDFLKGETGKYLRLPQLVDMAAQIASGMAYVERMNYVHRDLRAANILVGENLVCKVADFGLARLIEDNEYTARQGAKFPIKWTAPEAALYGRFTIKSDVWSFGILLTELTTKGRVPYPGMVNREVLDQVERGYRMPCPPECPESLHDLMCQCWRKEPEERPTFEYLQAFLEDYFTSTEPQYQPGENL

Row | Compound | inhibition [1] [%] | Activity [2] [%] | Activity [3] [%] | Kd [4] [nM] | inhibition [5] [%] | inhibition [6] [%] | inhibition [7] [%] | inhibition [8] [%] | inhibition [9] [%] | inhibition [10] [%] | inhibition [11] [%] | inhibition [12] [%] | inhibition [13] [%] | inhibition [14] [%] | Activity (Homo sapiens) [%] | Activity [15] [%] | inhibition (TAK1/TAB1 (Homo sapiens)) [%] | Activity [16] [%] | inhibition [17] [%] | inhibition [18] [%] | further results
1 | CC(C)n1nc(-c2cnc(N)c(OC(F)(F)F)c2)cc1[C@H]1[C@@H]2CN(C3COC3)C[C@@H]21 | 5 | > 50 | > 50 | 460 | -1.9 | 39.1 | 3.6 | 5.9 | 3.3 | 23.9 | 6.9 | 9.4 | 67.1 | 15.6 | > 50 | > 50 | 35.6 | > 50 | 14.4 | 8.8 | Activity [19]: > 50%; inhibition [20]: 4%; inhibition [21]: 10.2%; inhibition [22]: 7.5%; inhibition [23]: 4%; inhibition [24]: 9.9%; inhibition [25]: 23.8%
2 | Nc1ncc(-c2cc([C@H]3[C@@H]4CN(C5COC5)C[C@@H]43)n(CC3CC3)n2)cc1C(F)(F)F | 3.3 | > 50 | > 50 | 120 | 4 | 58.5 | -2.7 | -3.6 | -2.7 | 6.5 | 3.9 | 11.5 | 56.1 | 17.9 | > 50 | > 50 | 42.1 | > 50 | 7.4 | -7.4 | Activity [19]: > 50%; inhibition [20]: 3%; inhibition [21]: 22.9%; inhibition [22]: 36.1%; inhibition [23]: 27.8%; inhibition [24]: 2.4%; inhibition [25]: 22%
